This note sets out measurements from ChEMBL document CHEMBL1155032, “Dendronpholides A-R, cembranoid diterpenes from the chinese soft coral Dendronephthya sp” (J Nat Prod, 2008).

The structures appear in SMILES notation. ≈ marks a conversion by molar mass, not a printed value.

This assay is described as follows: Cytotoxicity against human […] cells. The assay is classed as functional, cell-based. In outline:
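In vitro assay on the human gastric cancer line BGC-823, one of a panel of human cancer lines. Viability was read out by the MTT method, following a previously published procedure.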
Regarding `C=C1C(=O)O[C@]2(C)CC[C@@H]1C[C@H](O)/C(C)=C/C/C=C(\C)CC[C@@H]2O`, the IC50 was > 10 µg/mL. Then `C=C1C(=O)O[C@]2(C)CC[C@@H]1C[C@H](O)/C(C)=C/C/C=C(\C)CC[C@@H]2OC(C)=O` [DENDRONPHOLIDE A], with > 10 µg/mL.

`C=C1C(=O)O[C@]2(C)CC[C@@H]1C[C@@H](O)/C(C)=C/C/C=C(\C)CC[C@@H]2OC(C)=O` [DENDRONPHOLIDE B]: the IC50 was > 10 µg/mL. `C=C(C(=O)OC)[C@@H]1CC[C@@](C)(O)[C@@H](O)CC/C(C)=C/C/C=C(\C)[C@@H](O)C1` [DENDRONPHOLIDE C]: the IC50 turned out to be 0.05 µg/mL (≈ 0.136 µM). As for `C=C(C(=O)OC)[C@@H]1CC[C@@](C)(O)[C@@H]2CC[C@@](C)(O2)[C@@H](OC(C)=O)CC[C@]2(C)O[C@H]2C1` [DENDRONPHOLIDE G], inhibition was half-maximal at 0.02 µg/mL (≈ 0.0471 µM) (IC50).

Regarding `C=C(C(=O)O)[C@@H]1CC[C@@](C)(O)[C@@H]2CC[C@@](C)(O2)[C@@H](OC(C)=O)CC[C@](C)(O)[C@H](O)C1` [DENDRONPHOLIDE I], the IC50 is > 10 µg/mL. `C=C(C(=O)O)[C@@H]1CC[C@@](C)(O)[C@@H]2CC[C@@](C)(O2)[C@@H](O)CC[C@](C)(O)[C@H](OC(C)=O)C1` [DENDRONPHOLIDE J] returned an IC50 of 0.2 µg/mL (≈ 0.467 µM). As to `C=C(C(=O)O)[C@@H]1CC[C@@](C)(O)[C@@H]2CC[C@@](C)(O2)[C@@H](OC(C)=O)CC[C@](C)(OC)[C@H](O)C1` [DENDRONPHOLIDE K], the IC50 was > 10 µg/mL. Consider `C=C(C(=O)OCC)[C@@H]1CC[C@@](C)(O)[C@@H]2CC[C@@](C)(O2)[C@@H](OC(C)=O)C/C=C(\C)[C@H](O)C1` [DENDRONPHOLIDE O], for which the IC50 was > 10 µg/mL. Next, `C=C(C(=O)OC)[C@@H]1CC[C@@](C)(O)[C@@H]2CC[C@@](C)(O2)[C@@H](OC(C)=O)C/C=C(\C)[C@H](O)C1` [DENDRONPHOLIDE P]: > 10 µg/mL; `C=C1C(=O)O[C@]2(C)CC[C@@H]1C[C@@H](OC(C)=O)[C@@]1(C)CC[C@H](O1)[C@@](C)(O)CC[C@@H]2OC(C)=O` [DENDRONPHOLIDE Q]: > 10 µg/mL; `C=C(C(=O)O)[C@@H]1CC[C@@](C)(O)[C@@H](OC(C)=O)CCC(=C)[C@@H]2CC[C@@](C)(O2)[C@H](O)C1` [DENDRONPHOLIDE R]: > 10 µg/mL.
